The target in series [1] is T1, Prostaglandin G/H synthase 1 (Ovis aries, UniProt P05979).
T1 sequence (P05979 whole entry): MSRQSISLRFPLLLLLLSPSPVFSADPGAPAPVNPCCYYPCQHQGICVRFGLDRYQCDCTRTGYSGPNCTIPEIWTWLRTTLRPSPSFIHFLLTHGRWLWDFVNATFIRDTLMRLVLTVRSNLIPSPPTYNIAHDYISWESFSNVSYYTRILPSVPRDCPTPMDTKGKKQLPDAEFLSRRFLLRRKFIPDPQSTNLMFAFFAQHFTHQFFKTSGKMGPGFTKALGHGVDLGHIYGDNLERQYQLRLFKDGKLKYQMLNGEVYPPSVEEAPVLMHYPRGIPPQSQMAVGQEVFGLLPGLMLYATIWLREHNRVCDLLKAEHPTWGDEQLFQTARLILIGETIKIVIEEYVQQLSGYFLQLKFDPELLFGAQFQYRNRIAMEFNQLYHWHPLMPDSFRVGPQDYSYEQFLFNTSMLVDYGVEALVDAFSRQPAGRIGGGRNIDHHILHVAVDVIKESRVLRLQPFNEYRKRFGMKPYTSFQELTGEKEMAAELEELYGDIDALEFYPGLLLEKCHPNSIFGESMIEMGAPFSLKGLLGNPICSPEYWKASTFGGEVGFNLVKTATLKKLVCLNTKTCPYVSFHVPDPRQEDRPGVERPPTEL
As to the kind of experiment: Inhibition of ovine COX1 after 2 mins by EIA.

In series [2] the target is T2, Prostaglandin G/H synthase 2 (Homo sapiens, UniProt P35354).
T2 sequence (P35354 whole entry): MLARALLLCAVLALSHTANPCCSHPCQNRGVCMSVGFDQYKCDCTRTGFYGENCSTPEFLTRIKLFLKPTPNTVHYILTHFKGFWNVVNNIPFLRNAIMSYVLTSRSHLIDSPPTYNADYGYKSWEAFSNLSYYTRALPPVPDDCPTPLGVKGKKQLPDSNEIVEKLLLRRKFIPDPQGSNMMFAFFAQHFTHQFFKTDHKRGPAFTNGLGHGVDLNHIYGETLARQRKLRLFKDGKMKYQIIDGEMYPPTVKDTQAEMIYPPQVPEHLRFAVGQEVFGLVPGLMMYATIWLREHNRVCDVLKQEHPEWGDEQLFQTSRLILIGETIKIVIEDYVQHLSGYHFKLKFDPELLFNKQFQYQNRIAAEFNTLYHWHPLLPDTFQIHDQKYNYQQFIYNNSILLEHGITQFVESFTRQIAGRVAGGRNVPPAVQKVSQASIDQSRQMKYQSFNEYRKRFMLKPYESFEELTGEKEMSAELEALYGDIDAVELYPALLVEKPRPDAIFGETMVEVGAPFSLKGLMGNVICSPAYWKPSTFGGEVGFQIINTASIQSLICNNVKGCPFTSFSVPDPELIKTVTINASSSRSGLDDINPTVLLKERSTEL
Nature of the series: Inhibition of human recombinant COX2 after 2 mins by EIA.

Series [3] is described as follows: Selectivity index, ratio of IC50 for ovine COX1 to IC50 for human recombinant COX2. Put shortly: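 Fluorescent screening kit with ovine COX-1 or human recombinant COX-2, heme and ADHP substrate in 0.1 M Tris-HCl pH 8.0 with 5 mM EDTA and 2 mM phenol. Compounds in DMSO tested at 0.01-100, 5 min at 37 °C. Arachidonic acid added; reaction stopped with HCl after 2 min. Resorufin read at ex 535/em 590 nm. IC50 from triplicate concentration-inhibition curves; SI = COX-1 IC50/COX-2 IC50.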

The test system of series [4] is Rattus norvegicus. Nature of the series: Antiinflammatory activity in po dosed albino rat assessed as inhibition of carrageenan-induced paw edema administered 1 hr prior challenge measured 2 hrs post challenge. The format is functional. In short, it runs like this:
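Male Charles Foster albino rats, 150-200 g, n = 6 per group. Compounds suspended in 0.5% methyl cellulose, given orally at 50, 100 and 200 mg/kg; reference drugs at 25, 50 and 100 mg/kg. 1 h later, 0.2 mL of 1% carrageenan in 0.9% NaCl injected into the right hind paw.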

Series [5] has as its system Mus musculus. As to the kind of experiment: Analgesic activity in mouse assessed as inhibition of acetic acid-induced writhing at 200 mg/kg, po administered 60 mins prior challenge measured for 5 to 10 mins post acetic acid challenge relative to control. Type of series: functional. Put shortly:
(§1)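 Groups of 6 mice given saline, test compound (200 mg/kg) or aspirin (100 mg/kg) orally. 60 min later, 0.6% acetic acid injected i.p. Writhes per mouse counted between 5 and 10 min after injection. Percent inhibition of writhes calculated against the saline control group.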
On the technique in general: An intraperitoneal irritant provokes the stretching counted in writhing tests.

In series [6] the test system is Rattus norvegicus. As to the kind of experiment: Ulcerogenic activity in po dosed albino rat at 200 mg/kg, po administered intragastrically measured after 3 hrs. Type of series: toxicity, organism-based. The arrangement: dose 200 mg/kg, route oral. The settings on record: in vivo. In short, it runs like this: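 Rats of 180-200 g, 6 per group, fasted 24 h, dosed intragastrically at 200 mg/kg. Killed 3 h later; stomachs opened along the lesser curvature. Each hemorrhagic lesion measured along its maximum length and ranked. Lesion lengths summed to give the ulcer index, reported as mean ± SEM.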

For series [7], the system named is Mus musculus. As to the kind of experiment: Analgesic activity in mouse assessed as inhibition of acetic acid-induced writhing at 100 mg/kg, po administered 60 mins prior challenge measured for 5 to 10 mins post acetic acid challenge relative to control. Type of series: functional. In short, it runs like this: as §1

For orientation: IC50 means the concentration at which inhibition is half-maximal. Take `Clc1ccc(-c2nnc(-c3cn(-c4ccccc4)nc3-c3ccc(Br)cc3)o2)cc1`: the IC50 in series [1] is more than 100 µM; in series [2] it was 50 µM. For the same compound, in series [3], the Ratio IC50 is more than 2.
One may read the ED50 as the dose at which the effect has come halfway, by size or by number of responders. As for `Fc1ccc(-c2nn(-c3ccccc3)cc2-c2nnc(-c3ccncc3)o2)cc1`, the IC50 in series [1] was more than 100 µM; in series [2], 2.3 µM. For the same compound, in the series with Rattus norvegicus [4], the ED50 was 123 mg/kg. In addition, the Ratio IC50 in series [3] is more than 43.
For the compound `Cc1ccc(-c2nn(-c3ccccc3)cc2-c2nnc(-c3ccccc3)o2)cc1`, the results for the IC50 in series [1] and in series [2] were more than 100 µM and 25 µM, respectively. Moreover, the Ratio IC50 in series [3] was more than 4.
Turning to `COc1ccc(-c2nn(-c3ccccc3)cc2-c2nnc(-c3ccc(Cl)cc3)o2)cc1`, the IC50 is more than 100 µM in series [1] and 67 µM in series [2]. The Ratio IC50 in series [3] was more than 1.5.
As for `O=[N+]([O-])c1ccc(-c2nn(-c3ccccc3)cc2-c2nnc(-c3ccc(Cl)cc3)o2)cc1`, the IC50 was more than 100 µM in series [1] and 1.2 µM in series [2]. The ED50 in the series on Rattus norvegicus [4] is 167 mg/kg. The Ratio IC50 in series [3] is more than 83.3.
Turning to `Clc1ccc(-c2nn(-c3ccccc3)cc2-c2nnc(-c3ccccc3)o2)cc1`, the IC50 is more than 100 µM in series [1] and 4.7 µM in series [2]. The ED50 in the series on Rattus norvegicus [4] is 171 mg/kg. Moreover, the Ratio IC50 in series [3] was more than 21.
The corresponding values for `Clc1ccc(-c2nnc(-c3cn(-c4ccccc4)nc3-c3ccc(Cl)cc3)o2)cc1` are more than 100 µM, 8.7 µM, 199 mg/kg and more than 11.5.
By inhibition in vivo is commonly meant the drop in the measured response relative to a control, in per cent. Take `O=[N+]([O-])c1ccc(-c2nn(-c3ccccc3)cc2-c2nnc(-c3ccccc3)o2)cc1`: the IC50 in series [1] is more than 100 µM; in series [2] it was 0.31 µM. For the same compound, in the series on Rattus norvegicus [4], the ED50 was found to be 74.3 mg/kg. Besides, the inhibition in vivo at 200 mg/kg in the series with Mus musculus [5] turned out to be 67.3%. In addition, in the series with Rattus norvegicus [6], the Activity result was “Non-toxic”. In series [3], the Ratio IC50 was more than 222.
Regarding `Cc1ccc(-c2cc(C(F)(F)F)nn2-c2ccc(S(N)(=O)=O)cc2)cc1` [CELECOXIB], the ED50 in the series with Rattus norvegicus [4] amounted to 81.7 mg/kg.
`c1ccc(-c2nn(-c3ccccc3)cc2-c2nnc(-c3ccncc3)o2)cc1`: the IC50 was more than 100 µM in series [1] and 11.1 µM in series [2]. The Ratio IC50 in series [3] is more than 9.
Turning to `Clc1ccc(-c2nnc(-c3cn(-c4ccccc4)nc3-c3ccccc3)o2)cc1`, the figures for the IC50 in series [1] and in series [2] were more than 100 µM and 38 µM, respectively. Besides, the Ratio IC50 in series [3] is more than 2.6.
As to `CC(=O)Oc1ccccc1C(=O)O` [ASPIRIN], the inhibition in vivo at 100 mg/kg with Mus musculus [7] is 72.2%. In addition, in the series on Rattus norvegicus [6], the Activity entry was “Toxic”.
On to `O=C(O)Cc1ccccc1Nc1c(Cl)cccc1Cl` [DICLOFENAC], for which the ED50 with Rattus norvegicus [4] stood at 110 mg/kg.
With `Fc1ccc(-c2nn(-c3ccccc3)cc2-c2nnc(-c3ccc(Cl)cc3)o2)cc1`, the IC50 in series [1] was more than 100 µM; in series [2] it was 5.5 µM. The ED50 in the series with Rattus norvegicus [4] was found to be 182 mg/kg. Also, in series [3], the Ratio IC50 was more than 18.2.
Consider `Cc1ccc(-c2nn(-c3ccccc3)cc2-c2nnc(-c3ccc(Cl)cc3)o2)cc1`, for which the IC50 was more than 100 µM in series [1] and 58 µM in series [2]. The Ratio IC50 in series [3] is more than 1.7.
Take `COc1ccc(-c2nn(-c3ccccc3)cc2-c2nnc(-c3ccncc3)o2)cc1`: the IC50 in series [1] was more than 100 µM; in series [2], 42 µM. For the same compound, in series [3], the Ratio IC50 is more than 2.4.
Turning to `c1ccc(-c2nnc(-c3cn(-c4ccccc4)nc3-c3ccccc3)o2)cc1`, the figures for the IC50 in series [1] and in series [2] were more than 100 µM and 1.5 µM, respectively. Further, the ED50 in the series on Rattus norvegicus [4] amounted to 125 mg/kg. Besides, the Ratio IC50 in series [3] is more than 67.
Regarding `Cc1ccc(-c2nn(-c3ccccc3)cc2-c2nnc(-c3ccncc3)o2)cc1`, the IC50 was more than 100 µM in series [1] and 53 µM in series [2]. Besides, the Ratio IC50 in series [3] is more than 1.9.
As to `Clc1ccc(-c2nn(-c3ccccc3)cc2-c2nnc(-c3ccncc3)o2)cc1`, the IC50 in series [1] is more than 100 µM; in series [2], 4.4 µM. Besides, the ED50 with Rattus norvegicus [4] is 167 mg/kg. Further, in series [3], the Ratio IC50 was more than 23.
For the compound `Brc1ccc(-c2nn(-c3ccccc3)cc2-c2nnc(-c3ccccc3)o2)cc1`, the IC50 in series [1] and in series [2] was more than 100 µM throughout. Besides, the Ratio IC50 in series [3] is more than 1.
As to `Fc1ccc(-c2nn(-c3ccccc3)cc2-c2nnc(-c3ccccc3)o2)cc1`, the figures for the IC50 in series [1] and in series [2] were more than 100 µM and 6.5 µM, respectively. In the series on Rattus norvegicus [4], the ED50 stood at 175 mg/kg. The Ratio IC50 in series [3] is more than 15.4.
The corresponding values for `O=[N+]([O-])c1ccc(-c2nn(-c3ccccc3)cc2-c2nnc(-c3ccncc3)o2)cc1` are more than 100 µM, 0.5 µM, 72.6 mg/kg and more than 200.
Regarding `COc1ccc(-c2nn(-c3ccccc3)cc2-c2nnc(-c3ccccc3)o2)cc1`, the IC50 in series [1] and in series [2] was more than 100 µM each time. Also, the Ratio IC50 in series [3] was more than 1.
On to `Brc1ccc(-c2nn(-c3ccccc3)cc2-c2nnc(-c3ccncc3)o2)cc1`, for which the IC50 in series [1] was more than 100 µM; in series [2] it was 39 µM. Further, the Ratio IC50 in series [3] is more than 2.6.

Values taken from ChEMBL document CHEMBL3259642, “Design and synthesis of novel 2-phenyl-5-(1,3-diphenyl-1H-pyrazol-4-yl)-1,3,4-oxadiazoles as selective COX-2 inhibitors with potent anti-inflammatory activity” (Eur J Med Chem, 2014).
